We go through nine compounds from ChEMBL document CHEMBL1147664, “(S)-4,5-dihydro-2-(2-hydroxy-4-hydroxyphenyl)-4-methyl-4-thiazolecarboxylic acid polyethers: a solution to nephrotoxicity” (J Med Chem, 2006).

For data set [1], the system named is Sapajus apella. Briefly: Iron-clearing efficiency in iron-loaded Cebus apella at 150 umol/kg, po. It counts as functional. Put shortly: (§1)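 Cebus apella monkeys (3.5–4 kg), iron overloaded with iv iron dextran (about 500 mg Fe/kg), used at least 60 d later; single 150 μmol/kg dose. Feces and urine collected every 24 h from 4 d before to 5 d after dosing; iron by flame atomic absorption. Efficiency = (2-day post-drug iron minus mean 4-day baseline) / theoretical output, as percent; mean ± SEM.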

In data set [2] the test system is Rattus norvegicus. Briefly: Iron-clearing efficiency in non-iron-overloaded Sprague-Dawley rat at 300 umol/kg, sc. It counts as functional. A digest of the protocol: (§2)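 Bile-duct-cannulated, non-iron-overloaded male Sprague-Dawley rats (400–450 g), single 300 μmol/kg dose po or sc, given in water or as the monosodium salt depending on compound. Bile collected at 3-h intervals for 24 h; urine at 24 h. Efficiency = (treated minus control iron excretion) / theoretical output, as percent; mean ± SEM.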

In data set [3] the test system is Rattus norvegicus. As to the kind of experiment: Iron-clearing efficiency in non-iron-overloaded Sprague-Dawley rat at 300 umol/kg, po. It counts as functional. Put shortly: as §2
Data set [4] has as its system Sapajus apella. As to the kind of experiment: Iron-clearing efficiency in iron-loaded Cebus apella at 150 umol/kg, sc. The class given is functional. A digest of the protocol: as §1
A short description of data set [5]: Apparent partition coefficient of the compound at pH7.4. It counts as physicochemical. The conditions noted are these: octanol/water, pH 7.4; read-out: LogD7.4. A digest of the protocol: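 Apparent partition coefficient by shake-flask direct method between octanol and TRIS buffer, pH 7.4; reported as log of the fraction in the octanol layer (log P_app).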
The test system of data set [6] is Rattus norvegicus. As to the kind of experiment: Distribution in Sprague-Dawley rat pancreas at 300 umol/kg, sc after 2 hrs. The class given is ADME, organism-based. The conditions noted are these: in vivo. Put shortly:
(§3)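 Male Sprague-Dawley rats (250–350 g), single sc 300 μmol/kg dose; euthanized by CO2 at 2, 4, 6, 8 h (n = 3 per time point). Citrated cardiac-puncture plasma; tissues homogenized in water 1:2 (w/v), proteins precipitated with methanol at −20 °C, filtered. Reversed-phase HPLC with UV at 310 nm; levels from calibration curves, as nmol/g wet weight; detection limit about 5 nmol/g.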

A short description of data set [7]: Distribution in Sprague-Dawley rat plasma at 300 umol/kg, sc after 2 hrs. It counts as ADME, organism-based. Put shortly:
as §3

Data set [8] concerns Rattus norvegicus. Briefly: Nephrotoxicity in rat at 300 umol/kg. The conditions noted are these: in vivo.
A short description of data set [9]: Distribution in Sprague-Dawley rat plasma at 300 umol/kg, sc after 8 hrs. It counts as ADME, organism-based. Put shortly:
as §3

In data set [10] the test system is Rattus norvegicus. As to the kind of experiment: Distribution in Sprague-Dawley rat heart at 300 umol/kg, sc after 4 hrs. The class given is ADME, organism-based. As to conditions: in vivo. A digest of the protocol: as §3
For data set [11], the system named is Rattus norvegicus. Briefly: Distribution in Sprague-Dawley rat kidney at 300 umol/kg, sc after 2 hrs. As to conditions: in vivo; call rule not given here. The class given is ADME, organism-based. A digest of the protocol: as §3
Data set [12] relates to Rattus norvegicus. Briefly: Distribution in Sprague-Dawley rat kidney at 300 umol/kg, sc after 8 hrs. The class given is ADME, organism-based. The conditions noted are these: in vivo. A digest of the protocol: as §3
Data set [13] deals with Rattus norvegicus. Briefly: Distribution in Sprague-Dawley rat heart at 300 umol/kg, sc after 8 hrs. The conditions noted are these: in vivo. It counts as ADME, organism-based. A digest of the protocol:
as §3

The test system of data set [14] is Rattus norvegicus. Briefly: Distribution in Sprague-Dawley rat pancreas at 300 umol/kg, sc after 8 hrs. The class given is ADME, organism-based. As to conditions: in vivo. A digest of the protocol: as §3
For a further data set, the system named is Plasma. Briefly: Distribution in Sprague-Dawley rat plasma at 300 umol/kg, sc. The class given is ADME. As to conditions: read-out: Cp. A digest of the protocol:
as §3

The subject of data set [15] is Rattus norvegicus. As to the kind of experiment: Distribution in Sprague-Dawley rat heart at 300 umol/kg, sc after 2 hrs. It counts as ADME, organism-based. As to conditions: in vivo. Put shortly: as §3
Data set [16] has as its system Rattus norvegicus. As to the kind of experiment: Distribution in Sprague-Dawley rat liver at 300 umol/kg, sc after 8 hrs. It counts as ADME, organism-based. As to conditions: in vivo. A digest of the protocol:
as §3

For data set [17], the system named is Rattus norvegicus. As to the kind of experiment: Distribution in Sprague-Dawley rat liver at 300 umol/kg, sc after 2 hrs. It counts as ADME, organism-based. As to conditions: in vivo. A digest of the protocol: as §3

Turning to `COCCOCCOCCOc1ccc(C2=N[C@@](C)(C(=O)OC(C)C)CS2)c(O)c1`, the Activity with Sapajus apella [1] is 19.5%; with Rattus norvegicus [2], 22.1%; with Rattus norvegicus [3] it was 13.9%.

As for `CCOC(=O)[C@@]1(C)CSC(c2ccc(OCCOCCOCCOC)cc2O)=N1`, the Activity in the data set with Sapajus apella [4] is given as 17.9%; in the data set with Rattus norvegicus [2] it was 11.4%.

For the compound `O=C(O)[C@H]1CSC(c2ccccc2O)=N1`, in [5], the logD is -0.93.

As to `C[C@]1(C(=O)O)CSC(c2ccccc2O)=N1`, in data set [5], the logD was -0.34.

Regarding `CC1(C)SC(c2ccc(O)cc2O)=N[C@H]1C(=O)O`, the logD in data set [5] is -0.91.

In the data set with Rattus norvegicus [6], `COc1ccc(C2=N[C@@](C)(C(=O)O)CS2)c(O)c1` came in with a Drug uptake of 38 nmol/g. Further, in [7], the concentration at 2 h worked out at 470 µM. The Activity result is on record as “Active” in the data set on Rattus norvegicus [8] and 6.6% with Rattus norvegicus [3]. For the same compound, in [9], the concentration at 8 h was 75 µM.

For `CC1(C)SC(c2ccccc2O)=N[C@H]1C(=O)O`, in data set [5], the logD was -0.34.

Consider `COCCOCCOCCOc1ccc(C2=N[C@@](C)(C(=O)O)CS2)c(O)c1`, for which the Drug uptake with Rattus norvegicus [10] is 5 nmol/g; in the data set on Rattus norvegicus [11] it was 41 nmol/g; in the data set with Rattus norvegicus [6] it was 30 nmol/g; in the data set on Rattus norvegicus [12], less than 10 nmol/g; in the data set with Rattus norvegicus [13], 2 nmol/g; with Rattus norvegicus [14] it was 3 nmol/g. In addition, the Drug uptake with Rattus norvegicus [15] came out at 9 nmol/g. In addition, the logD in data set [5] was -1.1. The Activity with Sapajus apella [1] is on record as 25.4%; with Sapajus apella [4], 30.4%; in the data set on Rattus norvegicus [2], 8.7%; with Rattus norvegicus [3], 5.5%. Further, the concentration with Plasma is less than 10 µM.

On to `C[C@]1(C(=O)O)CSC(c2ccc(O)cc2O)=N1` [DEFERITRIN], for which the Drug uptake is on record as 100 nmol/g with Rattus norvegicus [11]; 6 nmol/g in the data set with Rattus norvegicus [6]; 9 nmol/g in the data set with Rattus norvegicus [12]; 12 nmol/g in the data set with Rattus norvegicus [16]; 5 nmol/g in the data set with Rattus norvegicus [15]; 48 nmol/g in the data set on Rattus norvegicus [17]. Also, the Activity in the data set with Sapajus apella [1] is recorded as 16.8%; in the data set with Sapajus apella [4] it was 15.9%; with Rattus norvegicus [2], 1.1%; in the data set on Rattus norvegicus [3], 1.1%. For the same compound, the concentration in the data set on Plasma is less than 10 µM.
